Published values of several laboratories.
Each line is one published result; the experiments were not run side by side.
Target: Cholinesterase (BCHE, Homo sapiens, UniProt P06276)
Observed: enzyme activity
Mode: inhibitor

Compound	test	test system	conditions	IC50
O=c1[nH]cc(Br)c(=O)[nH]1	Ellman			292 nM
Clc1ccc(Nc2nc3ccccc3c3[nH]c(C4CCCCC4)nc23)cc1Cl				4910 nM
O=c1[nH]cc(CO)c(=O)[nH]1	Ellman			443 nM
C#CCNc1nc(NCCCC2CCN(Cc3ccccc3)CC2)c(C#N)cc1C#N	Ellman			1920 nM
C=CCn1c2cc(OC(=O)CCCCN3CCN(Cc4cccc(Cl)c4)CC3)ccc2c2ccnc(C)c21	Ellman			568 nM
C[C@@H]1CCCN1CCCCOc1ccc2occc(=O)c2c1	Ellman		pH 7.4	48500 nM
Cc1ccccc1OP(=O)(Oc1ccccc1C)Oc1ccccc1C				~330 nM
C=CCn1c2cc(OC(=O)CCCCN3CCN(Cc4ccc(C(F)(F)F)cc4)CC3)ccc2c2ccnc(C)c21	Ellman			204 nM
CC(C)(C)c1cccc(OP(=O)(Oc2cccc(C(C)(C)C)c2)Oc2cccc(C(C)(C)C)c2)c1		liver microsomes		> 20 µg/mL
C=CCn1c2cc(OC(=O)CCCCN3CCN(Cc4ccc(F)cc4)CC3)ccc2c2ccnc(C)c21	Ellman			584 nM
CC(=O)n1ccc(=O)[nH]c1=O	Ellman			270 nM
C=CCn1c2cc(OC(=O)CCCN3CCN(Cc4ccccc4)CC3)ccc2c2ccnc(C)c21	Ellman			163 nM
CC(C)c1ccc(OP(=O)(Oc2ccc(C(C)C)cc2)Oc2ccc(C(C)C)cc2)cc1		liver microsomes		> 20 µg/mL
